Measured values reported in article PMC2193507 (The Journal of Experimental Medicine, 2001).

What was measured:
[1] = Isoaspartyl content of peptides; type: physicochemical; conditions: tested at 250 pmol
How it was run: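 Isoaspartate quantified by radiolabelled methyl incorporation using protein isoaspartyl methyltransferase and S-adenosyl-L-[methyl-3H]methionine, following the ISOQUANT kit protocol. Each peptide preparation was tested at 250 pmol. The manufacturer's standard gave an estimated 1,754 cpm per pmol. Batches had been stored frozen or at 4°C.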

[2] = system: T cell proliferation; conditions: in words; cited from earlier work
[3] = system: type A T cells; assay: Type A T cell hybridomas, recognition; type: cell-based; conditions: all type A T cells in Table 1
How it was run: (§1)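 IL-2 release assay: I-Ak-expressing M12.C3.F6 B lymphoma cells (5 × 104) were incubated with T cell hybridomas (5 × 104) and decreasing doses of antigen (native HEL or HEL 48–61 peptide) in MEM with 10% FCS for 18 h. Supernatants went to IL-2-dependent CTLL-2 cells cultured 40 h, with [3H]thymidine for the last 24 h.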

[4] = system: type B T cells; assay: Type B T cell hybridomas, recognition; type: cell-based; conditions: none of the type B triggered up to the value
How it was run: as §1

[5] = batch RD (7/00), tryptic peptide from HEL
[6] = batch Abbt (6/98), commercial source

## 46–61: tryptic peptide from HEL
[1]; [5]
  percentage of isoaspartyl: 0.9%
  pmol of isoaspartyl: 2.1 pmol

## murine cytochrome c peptide, residues 90–104: murine cytochrome c peptide, residues 90–104 (ERADLIAYLKKATNE; UniProt P62897 91-105, looked up, fragment)
[2]
  T cell proliferation after immunization of mice: did not trigger T cell proliferation

## HEL: HEL was purchased from Sigma-Aldrich
[3]
  HEL concentration triggering all type A T cells: ~0.1 µM
[4]
  HEL concentration up to which none of the type B T cells were triggered: > 10 µM

## 48–63: HEL peptide 48–63, batches 1387 and Abbt (commercial source) (DGSTDYGILQINSRWW; UniProt P00698 66-81, looked up, fragment)
[1]; batch 1387 (8/99)
  percentage of isoaspartyl: 0.1%
  pmol of isoaspartyl: 0.3 pmol
[1]; [6]
  percentage of isoaspartyl: 0 (0%)
  pmol of isoaspartyl: 0 (0%) pmol
